Structures are written as SMILES. Activity calls are given as the source filed them. The calls are words filed in the database; no cut-off is given here.

One may read the IC50 as the concentration that gives 50% inhibition. By fraction unbound is commonly meant the share of the substance not bound to proteins or other matrix. One may read the Kp as tissue or fluid exposure divided by exposure in the circulation. Broadly, the efflux ratio is the permeability from basolateral to apical divided by that in the opposite direction, in the common usage. In general, Vdss refers to the apparent volume that relates the amount in the body to the concentration in plasma or blood.

In series [1] the target is T1, Muscarinic acetylcholine receptor M4 (Homo sapiens) (UniProt P08173).
T1 sequence (whole entry): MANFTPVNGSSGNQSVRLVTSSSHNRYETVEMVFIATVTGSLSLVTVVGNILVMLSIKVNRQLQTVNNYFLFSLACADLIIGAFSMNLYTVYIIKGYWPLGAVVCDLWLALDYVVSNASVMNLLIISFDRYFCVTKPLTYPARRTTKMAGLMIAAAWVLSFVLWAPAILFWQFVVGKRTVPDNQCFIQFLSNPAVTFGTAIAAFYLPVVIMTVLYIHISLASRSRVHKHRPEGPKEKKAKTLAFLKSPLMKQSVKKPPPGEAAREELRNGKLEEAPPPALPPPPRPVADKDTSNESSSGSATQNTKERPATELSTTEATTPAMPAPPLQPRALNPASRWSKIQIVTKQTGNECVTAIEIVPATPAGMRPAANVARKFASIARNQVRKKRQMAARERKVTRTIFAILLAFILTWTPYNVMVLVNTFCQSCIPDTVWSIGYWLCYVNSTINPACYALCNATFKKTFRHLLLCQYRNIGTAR
The series is described as follows: Positive allosteric modulation of human M4 receptor expressed in CHO cells coexpressing Gqi5 assessed as increase in acetylcholine-induced calcium mobilization relative to acetylcholine. The series is classed as functional, cell-based. An outline of the steps: (§1)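 Calcium mobilization in CHO cells expressing hM4 with Gqi5. Compound added in presence of a fixed EC20 concentration of acetylcholine. Values are means of three independent experiments, each run in triplicate.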
In general terms: A change in cytosolic calcium serves as a functional read-out for many receptors and channels.

In series [2] the target is T2, Muscarinic acetylcholine receptor M4 (Homo sapiens, UniProt P08173).
T2 sequence (P08173 whole entry): T1 sequence (whole entry)
Put plainly: Positive allosteric modulation of human M4 receptor expressed in CHO cells coexpressing Gqi5 assessed as increase in acetylcholine-induced calcium mobilization. The series is classed as functional, cell-based. The essentials: as §1

The target of series [3] is Cytochrome P450 2D6 (Homo sapiens, UniProt P10635). Put plainly: Inhibition of CYP2D6 (unknown origin). The series is classed as ADME.
In series [4] the target is Cytochrome P450 3A4 (Homo sapiens, UniProt P08684). The series is described as follows: Inhibition of CYP3A4 (unknown origin). The series is classed as ADME.
A short description of series [5]: Unbound plasma concentration in rat. The series is classed as ADME, cell-free.
Series [6] deals with T3, Cytochrome P450 1A2 (Homo sapiens, UniProt P05177).
T3 sequence (P05177 whole entry): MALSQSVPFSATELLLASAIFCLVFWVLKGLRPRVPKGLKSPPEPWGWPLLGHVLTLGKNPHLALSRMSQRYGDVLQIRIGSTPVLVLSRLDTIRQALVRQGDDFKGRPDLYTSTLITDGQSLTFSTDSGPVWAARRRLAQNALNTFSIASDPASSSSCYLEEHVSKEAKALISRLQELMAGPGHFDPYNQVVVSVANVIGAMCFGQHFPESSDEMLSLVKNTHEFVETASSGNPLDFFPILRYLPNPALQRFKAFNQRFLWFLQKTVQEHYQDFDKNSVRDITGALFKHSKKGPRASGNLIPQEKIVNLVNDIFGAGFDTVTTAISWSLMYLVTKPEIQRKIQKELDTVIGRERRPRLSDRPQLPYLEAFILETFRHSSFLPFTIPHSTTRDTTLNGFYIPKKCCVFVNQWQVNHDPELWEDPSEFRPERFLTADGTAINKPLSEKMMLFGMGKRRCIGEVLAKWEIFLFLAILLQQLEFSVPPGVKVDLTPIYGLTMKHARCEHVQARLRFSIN
The series is described as follows: Inhibition of CYP1A2 (unknown origin). The series is classed as ADME.

The subject of series [7] is Rattus norvegicus. Put plainly: Elimination half-life in Sprague-Dawley rat at 0.1 to 1 mg/kg, iv. The series is classed as ADME, organism-based. The settings on record: in vivo.
The nature of series [8]: Brain to plasma permeability coefficient, Kp of the compound in Sprague-Dawley rat at 0.1 to 0.2 mg/kg, iv measured at 0.25 hrs post dose. The series is classed as ADME, organism-based. The essentials:
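Sprague-Dawley rats were dosed IV at 0.1–0.2 mg/kg, with brain and plasma sampled at 0.25 hr. Brain:plasma Kp was calculated, with Kp,uu where unbound fractions were available.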

The test system of series [9] is MDR1 (P-gp). Put plainly: Efflux ratio of permeability in MDCK2-MDR1 cells. The series is classed as ADME, cell-based, Canis lupus familiaris. The note with it: dog, MDCK-MDR1.
In series [10] the target is Cytochrome P450 2C9 (Homo sapiens, UniProt P11712). The series is described as follows: Inhibition of CYP2C9 (unknown origin). The series is classed as ADME.
Series [11] is described as follows: Unbound plasma concentration in human. The series is classed as ADME, cell-free.
Series [12] is described as follows: Unbound brain concentration in rat. The series is classed as ADME, tissue-based.
Series [13] is filed under the species Canis lupus familiaris. Put plainly: Positive allosteric modulation of dog M4 receptor assessed as increase in acetylcholine-induced calcium mobilization relative to acetylcholine. An outline of the steps:
(§2)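 M4 PAM concentration-response curves measured by calcium mobilization at the stated species' receptor. Potency reported as EC50/pEC50 and efficacy as % of acetylcholine maximum.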

The species entered for series [14] is Macaca fascicularis. The series is described as follows: Activity at cynomolgus monkey M2 receptor.
Series [15] has as its target Muscarinic acetylcholine receptor M4 (Rattus norvegicus) (UniProt P08485). Put plainly: Displacement of [3H]NMS from rat M4 receptor. An outline of the steps: (§3)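 Competition binding of ACh against [3H]-N-methylscopolamine at M4 of each species. Combined with ACh concentration-response fold-shift Ca2+ mobilization data to fit operational model parameters (KB, α, β). n=3–4, each in duplicate.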
For orientation: Displacement assays read how much labelled ligand stays bound in the presence of the test substance.

Series [16] is filed under the species Macaca fascicularis. Put plainly: Displacement of [3H]NMS from cynomolgus monkey M4 receptor. The essentials: as §3
The species named for series [17] is Rattus norvegicus. The series is described as follows: Activity at rat GABA-A receptor. The essentials: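 Rat GABAA receptor, benzodiazepine site, radioligand binding in a broad secondary pharmacology panel. IC50 taken from binding. Functional follow-up was run at 10 μM.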
Series [18] concerns the target Muscarinic acetylcholine receptor M4 (Rattus norvegicus) (UniProt P08485). The series is described as follows: Positive allosteric modulation of rat M4 receptor assessed as increase in acetylcholine-induced calcium mobilization relative to acetylcholine. The series is classed as functional. An outline of the steps: as §2
For series [19], the species on record is Canis lupus familiaris. The series is described as follows: Activity at dog M2 receptor.
For series [20], the species on record is Macaca fascicularis. The series is described as follows: Positive allosteric modulation of cynomolgus monkey M4 receptor assessed as increase in acetylcholine-induced calcium mobilization relative to acetylcholine. An outline of the steps:
as §2

The target of series [21] is T1, Muscarinic acetylcholine receptor M4 (Homo sapiens). Put plainly: Displacement of [3H]NMS from human M4 receptor. The essentials:
as §3

The subject of series [22] is Rattus norvegicus. Put plainly: Volume of distribution at steady state […] in Sprague-Dawley rat at 0.1 to 1 mg/kg, iv. The series is classed as ADME, organism-based. The note with it: in vivo. The essentials: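 IV pharmacokinetics in Sprague-Dawley rats at 0.1–1.0 mg/kg. CLp, elimination t½ and Vss derived.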

Chain of Muscarinic acetylcholine receptor M4 (Rattus norvegicus) (P08485 whole entry): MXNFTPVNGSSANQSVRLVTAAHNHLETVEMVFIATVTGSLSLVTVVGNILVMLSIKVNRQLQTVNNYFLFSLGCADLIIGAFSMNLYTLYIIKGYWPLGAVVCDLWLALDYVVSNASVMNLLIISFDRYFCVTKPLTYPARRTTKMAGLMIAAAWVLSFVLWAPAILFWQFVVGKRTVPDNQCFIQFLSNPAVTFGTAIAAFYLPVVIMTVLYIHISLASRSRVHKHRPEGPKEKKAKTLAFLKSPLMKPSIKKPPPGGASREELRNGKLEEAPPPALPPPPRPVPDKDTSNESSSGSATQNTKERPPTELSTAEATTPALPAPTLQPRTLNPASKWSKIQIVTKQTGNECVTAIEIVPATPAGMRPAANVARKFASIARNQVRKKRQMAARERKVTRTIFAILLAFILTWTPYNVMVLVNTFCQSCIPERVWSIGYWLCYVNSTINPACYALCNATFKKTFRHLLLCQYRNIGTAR
Chain of Cytochrome P450 2C9 (P11712 whole entry): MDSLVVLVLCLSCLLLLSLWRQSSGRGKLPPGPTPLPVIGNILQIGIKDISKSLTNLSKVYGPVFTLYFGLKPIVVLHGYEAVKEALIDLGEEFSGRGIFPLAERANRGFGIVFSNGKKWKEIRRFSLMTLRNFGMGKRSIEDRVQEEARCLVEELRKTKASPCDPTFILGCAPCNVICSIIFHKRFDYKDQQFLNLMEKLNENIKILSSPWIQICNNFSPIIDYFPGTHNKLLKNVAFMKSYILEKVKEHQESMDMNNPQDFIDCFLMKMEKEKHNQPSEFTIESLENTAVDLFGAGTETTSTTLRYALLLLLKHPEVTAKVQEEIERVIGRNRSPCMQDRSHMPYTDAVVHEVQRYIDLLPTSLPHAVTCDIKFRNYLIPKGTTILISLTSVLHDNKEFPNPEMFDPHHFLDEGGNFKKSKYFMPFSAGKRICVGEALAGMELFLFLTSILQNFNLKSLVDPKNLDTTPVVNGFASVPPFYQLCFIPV
Chain of Cytochrome P450 2D6 (P10635 whole entry): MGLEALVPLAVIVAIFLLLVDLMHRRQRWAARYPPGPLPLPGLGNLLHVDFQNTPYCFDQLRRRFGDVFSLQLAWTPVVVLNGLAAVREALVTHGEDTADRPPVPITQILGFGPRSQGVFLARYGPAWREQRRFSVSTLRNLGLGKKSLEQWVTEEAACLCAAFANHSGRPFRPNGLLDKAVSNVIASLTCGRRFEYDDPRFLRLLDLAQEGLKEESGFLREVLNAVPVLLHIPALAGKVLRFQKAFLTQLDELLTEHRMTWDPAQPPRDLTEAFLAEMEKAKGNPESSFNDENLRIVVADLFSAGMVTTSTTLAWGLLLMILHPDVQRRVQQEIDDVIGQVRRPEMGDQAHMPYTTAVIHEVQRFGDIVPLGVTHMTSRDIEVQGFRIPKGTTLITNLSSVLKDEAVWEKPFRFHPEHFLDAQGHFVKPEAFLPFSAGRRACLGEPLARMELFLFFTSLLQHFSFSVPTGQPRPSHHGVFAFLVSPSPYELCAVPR
Chain of Cytochrome P450 3A4 (P08684 whole entry): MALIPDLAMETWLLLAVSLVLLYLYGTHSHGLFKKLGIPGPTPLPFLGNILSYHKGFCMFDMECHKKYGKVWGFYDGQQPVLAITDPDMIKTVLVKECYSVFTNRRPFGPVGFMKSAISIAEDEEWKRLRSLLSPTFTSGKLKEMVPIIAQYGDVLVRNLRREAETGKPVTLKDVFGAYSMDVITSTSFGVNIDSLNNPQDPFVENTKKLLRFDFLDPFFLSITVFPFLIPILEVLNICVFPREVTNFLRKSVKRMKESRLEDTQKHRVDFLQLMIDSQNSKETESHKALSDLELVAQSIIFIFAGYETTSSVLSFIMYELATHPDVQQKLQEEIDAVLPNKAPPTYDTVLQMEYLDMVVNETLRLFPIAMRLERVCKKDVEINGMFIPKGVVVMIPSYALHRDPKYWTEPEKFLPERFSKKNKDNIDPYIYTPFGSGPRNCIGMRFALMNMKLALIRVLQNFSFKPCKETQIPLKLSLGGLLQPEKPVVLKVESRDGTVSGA

Turning to `Cc1nnc2sc(C(=O)NCc3cccc(-c4ccccc4)c3)c(N)c2c1C`, the %max in [1] came out at 41%. Moreover, the EC50 in series [2] (read-out: EC50) amounted to 1.65 µM.
`Cc1ncc(-c2ccc(CNC(=O)c3sc4nnc(C)c(C)c4c3N)cc2)cn1`: the %max in series [1] worked out at 65%. The EC50 was 0.23 µM in series [2] (read-out: EC50) and 0.214 µM in series [2] (read-out: pEC50 (converted)).
On to `Cc1nnc2sc(C(=O)NCc3ccc(-c4ccncc4)cc3)c(N)c2c1C`, for which the %max in series [1] amounted to 83%. Moreover, the IC50 in series [3] was determined as 1.3 µM; in series [4], 0.34 µM; in series [6], 9.7 µM; in series [10] it was 2.3 µM. Further, the fraction unbound worked out at 0.037 in series [5], 0.013 in series [11] and 0.042 in series [12]. Moreover, in series [7], the “beta t1/2” value is 90 min. Also, the Kp in [8] is recorded as 0.94. Moreover, the efflux ratio in [9] turned out to be 1.1. For the same compound, the EC50 in [2] (read-out: EC50) was 0.036 µM.
Regarding `Cc1cc(-c2ccc(CNC(=O)c3sc4nnc(C)c(C)c4c3N)cc2)cnc1F`, the %max in series [1] stood at 68%. Moreover, in series [2] (read-out: EC50), the EC50 worked out at 0.994 µM.
For the compound `Cc1nnc2sc(C(=O)NCc3ccc(-c4cccnc4)cc3)c(N)c2c1C`, the %max in [1] is 63%. In series [2] (read-out: EC50), the EC50 came out at 0.103 µM.
With `Cc1nnc2sc(C(=O)NCc3ccc(-c4ccnnc4)cc3)c(N)c2c1C`, in series [1], the %max stood at 96%. In addition, in series [2] (read-out: EC50), the EC50 worked out at 0.056 µM.
As for `Cc1nnc2sc(C(=O)NCc3ccc(-c4cccnc4F)cc3)c(N)c2c1C`, the %max was 49% in series [13], 74% in series [1], 72% in series [18] and 64% in [20]. The outcome in series [14], in series [17] and in [19] was inactive. The Kb in [15] came to 0.37 µM; in [16], 2.1 µM; in series [21], 2.8 µM.
In the case of `Cc1nnc2sc(C(=O)NCc3ccc(-c4ccccn4)cc3)c(N)c2c1C`, the %max in series [1] is 75%. Further, the EC50 in series [2] (read-out: EC50) is 0.232 µM; in [2] (read-out: pEC50 (converted)), 0.214 µM.
Take `Cc1nnc2sc(C(=O)NCc3ccc(-c4ccc(F)nc4)cc3)c(N)c2c1C`: the %max in series [1] turned out to be 79%. Also, the half-inhibitory concentration (IC50) in [3] was greater than 30 µM; in [4], 25 µM; in series [6], 0.79 µM; in series [10], 26 µM. For the same compound, the values for the free fraction (fraction unbound) in series [5] and in [11] were 0.004 and 0.023, respectively. Also, in series [7], the “beta t1/2” value was determined as 28.8 min. In addition, the partition ratio (Kp) in series [8] is given as 0.13. The compound further gave a Vdss in series [22] of 0.6 L/kg. For the same compound, the EC50 in series [2] (read-out: EC50) stood at 0.064 µM.
With `Cc1nnc2sc(C(=O)NCc3cccc(Br)c3)c(N)c2c1C`, the %max in [1] was 84%. The results for the EC50 in [2] (read-out: EC50) and in series [2] (read-out: pEC50 (converted)) were 0.185 µM and 0.17 µM, respectively.
Consider `Cc1nnc2sc(C(=O)NCc3ccccc3Br)c(N)c2c1C`, for which the %max in [1] worked out at 31%. Also, the EC50 in [2] (read-out: EC50) is greater than 10 µM.

The values are drawn from ChEMBL document CHEMBL4028836, “Optimization of M4 positive allosteric modulators (PAMs): The discovery of VU0476406, a non-human primate in vivo tool compound for translational pharmacology” (Bioorg Med Chem Lett, 2017).
